Assays:
[1] = molecular target: T1, Sex hormone-binding globulin (Homo sapiens) (UniProt P04278); assay: In vitro inhibition of [3H]DHT binding to human sex hormone-binding globulin (SHBG); set-up: concentration or dose not given beside the values
T1 sequence (whole entry): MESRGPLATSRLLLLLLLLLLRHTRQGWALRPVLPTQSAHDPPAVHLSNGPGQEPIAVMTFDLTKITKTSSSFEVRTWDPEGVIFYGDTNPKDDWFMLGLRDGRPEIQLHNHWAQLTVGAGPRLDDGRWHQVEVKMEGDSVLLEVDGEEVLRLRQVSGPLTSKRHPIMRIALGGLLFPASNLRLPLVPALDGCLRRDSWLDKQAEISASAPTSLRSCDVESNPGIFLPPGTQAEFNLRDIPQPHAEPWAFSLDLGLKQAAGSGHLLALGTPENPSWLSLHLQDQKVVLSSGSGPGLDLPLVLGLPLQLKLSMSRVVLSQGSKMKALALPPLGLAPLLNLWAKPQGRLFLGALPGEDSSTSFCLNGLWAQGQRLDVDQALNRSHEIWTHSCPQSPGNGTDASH
Summary of the method: (§1)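 Human pregnancy serum diluted 1:200 (about 1 nM SHBG), stripped of endogenous steroid with dextran-coated charcoal, mixed with [3H]DHT at 10 nM. Triplicate test compound added, incubated overnight at room temperature. Dextran-coated charcoal slurry then added for 10 min at 0°C and centrifuged to separate bound from free label. Bound label counted by scintillation and expressed relative to the no-competitor control.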

[2] = molecular target: T1, Sex hormone-binding globulin (Homo sapiens); assay: Relative binding affinity for human sex hormone-binding globulin (SHBG) compared to testosterone; summary of the method: as §1
[3] = molecular target: T1, Sex hormone-binding globulin (Homo sapiens); assay: Association […] constant for human sex hormone-binding globulin (SHBG)
[4] = molecular target: T2, Sex hormone-binding globulin (Homo sapiens, UniProt P04278); assay: Inhibitory concentration against [3H]-DHT binding to human sex hormone-binding globulin (SHBG); summary of the method: as §1
T2 sequence (P04278 whole entry): T1 sequence (whole entry)

[5] = molecular target: T1, Sex hormone-binding globulin (Homo sapiens); assay: Relative binding affinity towards human sex hormone-binding globulin (SHBG) compared to estradiol; summary of the method: as §1

Compound	Reduction [1]	also measured
Cc1c(CCC(=O)O)c(=O)oc2c(C)c(O)ccc12	46%	–
COc1cc([C@H]2OC[C@]3(CO)[C@H](C)[C@H]2C(C)=C[C@@H]3C)ccc1O	84%	relative binding affinity (RBA) [2]: 696; Ka [3]: 730000 M⁻¹; IC50 [4]: 22.4 µM; relative binding affinity (RBA) [5]: 2750
O=C1C=CC2=N[C@@]34CCCC[C@@H]3[C@@H](c3ccc(O)cc3)C=C(c3ccccc3)N4C2=C1	0%	–
O=C(Cc1ccc2cccnc2c1)c1ccc(O)cc1O	0%	–
CC(=O)c1c(O)c(C)c(O)c2c1OC1=CC(=O)[C@H](C(C)=O)C(=O)[C@]12C	4%	–
O=C1C=CC2=C3c4cc(O)c(O)cc4C[C@@]3(O)COC2=C1O	6%	–
CC[C@@H](O)c1ccc(OC[C@H](O)CN2CCCCC2)c(OC)c1	5%	–
C[C@H]1CC[C@H]2[C@@](C)(CO)[C@@H](O)CC[C@]2(C)[C@@]12CC[C@](CO)(CC(=O)O)O2	2%	–
CC1=C[C@@H](C)[C@@]2(CO)CO[C@@H](c3ccc(O)cc3)[C@@H]1[C@H]2C	56%	relative binding affinity (RBA) [2]: 125; Ka [3]: 130000 M⁻¹; IC50 [4]: 124 µM; relative binding affinity (RBA) [5]: 493
Cc1cc(O)c(C(=O)/C=C/c2ccc(O)c([N+](=O)[O-])c2)c(=O)o1	1%	–
COc1cc(/C=C/C(=O)c2c(O)cc(C)oc2=O)ccc1O	2%	–
COC(=O)c1ccc(CC(=O)c2ccc(O)cc2O)o1	10%	–
Cc1c(CC(=O)N[C@@H](C)C(=O)O)c(=O)oc2cc(O)ccc12	0%	–
C=C1CC[C@H]2[C@](C)(CO)[C@H](O)CC[C@@]2(C)[C@@H]1C/C=C1/C(=O)OC[C@H]1O	7%	–
O=C(/C=C/c1cccnc1)c1ccc(O)cc1	57%	–
O=C(Cc1ccc(O)cc1)c1ccc(O)cc1O	95%	relative binding affinity (RBA) [2]: 1150; Ka [3]: 1.2e+06 M⁻¹; IC50 [4]: 13.6 µM; relative binding affinity (RBA) [5]: 4530
COC(=O)c1cc(CC(=O)c2ccc(O)cc2O)c(C)o1	0%	–
CN1CCc2cc(O)c(O)cc2[C@H]1Cc1ccc(O)c(O)c1	14%	–
COc1cc2c(cc1O)CCN(C[C@@H](O)CNCCO)[C@H]2C	12%	–
CC[C@H](NC(=O)Cc1c(C)c2ccc(O)cc2oc1=O)C(=O)O	0%	–
CC1(C)CC2(CC(C)(C)c3cc(O)c(O)cc32)c2cc(O)c(O)cc21	48%	–
O=C1C=CC2=C3c4ccc(O)cc4OC[C@]3(O)CC2=C1	27%	–
C[C@H]1CC[C@H]2[C@@](C)(CO)[C@H](O)CC[C@]2(C)[C@@]12CC[C@@](C)(CO)O2	6%	–
CC(=O)Oc1ccc2c(C)c(C[C@H](C)O)c(=O)oc2c1	42%	–
C[C@H]1CC[C@@H]2[C@](C)(CO)[C@H](O)CC[C@@]2(C)[C@@]12C[C@@]1(COC(=O)C1)CO2	9%	–
C=C1CC[C@H]2[C@](C)(CO)[C@H](O)CC[C@@]2(C)[C@@H]1C/C=C1/C(=O)OC[C@@H]1O	0%	–
C=C1CC[C@H]2[C@](C)(CO)[C@H](O)CC[C@@]2(C)[C@@H]1/C=C/C1=CCOC1=O	0%	–
C[C@H]1CC[C@@H]2[C@](C)(CO)[C@H](O)CC[C@@]2(C)[C@]12CC[C@@]1(CCOC1)O2	11%	–
